From ChEMBL document CHEMBL2177069, “Novel peptidomimetic compounds containing redox active chalcogens and quinones as potential anticancer agents” (Eur J Med Chem, 2012) come the findings set out here.

Data set [1] deals with Saccharomyces cerevisiae. In words: Growth inhibition of SOD1-deficient Saccharomyces cerevisiae YJR104C mutant at 20 ug/disc after 24 to 48 hrs by agar diffusion assay. The class given is functional. Conditions: read-out: DIZ. The essentials: (§1)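 S. cerevisiae deletion mutants or wild type grown on YPD, seeded into liquid agar medium at an optical density of 0.1. 6 mm paper discs soaked with methanolic compound solution were placed on the plates and incubated at 30 °C. Growth was checked after 1 and 2 days, and the inhibition zone diameter was recorded in mm.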
(In general: In agar diffusion tests the substance spreads into inoculated agar from a disc or well.)

Data set [2] deals with HUVEC. In words: Induction of oxidative stress in human HUVEC cells assessed as increase in superoxide free radical production after 1 hr by DHE-based by fluorescence spectrophotometric analysis. The class given is cell-based. The essentials: (§2)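 Cells were seeded at 10^5 per well and given graded compound concentrations for 1 h. They were then loaded with DHE or DCF probe for 30 min in the dark. Fluorescence was read immediately: DHE ex 540/em 600 nm; DCF ex 485/em 528 nm. Results were expressed as arbitrary units per 10^5 cells.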

The subject of data set [3] is Saccharomyces cerevisiae. In words: Growth inhibition of POS5-deficient Saccharomyces cerevisiae YPL188W mutant at 20 ug/disc after 24 to 48 hrs by agar diffusion assay. The data set is classed as functional. The conditions noted are these: read-out: DIZ. The procedure, abridged: as §1
The subject of data set [4] is MCF7. In words: Cytotoxicity against human MCF7 cells after 24 hrs by MTT assay. The class given is functional, cell-based. Conditions: MCF7, 24 h. The essentials:
(§3)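 MTT assay. Cells were seeded at 50,000 cells/mL in medium with 10% fetal calf serum and grown for two days at 37 °C, 10% CO2. Serial dilutions of compound were then added for 24 h. MTT was added (final 0.5 mg/mL) for 2 h, and the formazan was pelleted, washed, dissolved in isopropanol with 0.4% HCl and read at 590 nm. IC50 is the concentration giving 50% of untreated-control absorbance, taken from dose-response curves; mean of two parallel experiments.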
(In general: Formazan colour is commonly taken as a measure of viable cells.)

The test system of data set [5] is Saccharomyces cerevisiae. In words: Growth inhibition of COX17-deficient Saccharomyces cerevisiae YLL009C mutant at 20 ug/disc after 24 to 48 hrs by agar diffusion assay. The class given is functional. The conditions noted are these: read-out: DIZ. The essentials:
as §1

In data set [6] the test system is A-431. In words: Cytotoxicity against human A431 cells after 24 hrs by MTT assay. The class given is functional, cell-based. Conditions: A-431, 24 h. The essentials:
as §3

In data set [7] the test system is Saccharomyces cerevisiae. In words: Growth inhibition of UFD2-deficient Saccharomyces cerevisiae YDL190C mutant at 20 ug/disc after 24 to 48 hrs by agar diffusion assay. The data set is classed as functional. Conditions: read-out: DIZ. The essentials:
as §1

Data set [8] has as its system A-431. In words: Induction of oxidative stress in human A431 cells assessed as increase in hydrogen peroxide free radical production after 1 hr by DCF-based fluorescence spectrophotometric analysis. The data set is classed as functional, cell-based. The procedure, abridged:
as §2

Data set [9] relates to Saccharomyces cerevisiae. In words: Growth inhibition of PST2-deficient Saccharomyces cerevisiae YDR032C mutant at 20 ug/disc 24 to 48 hrs by agar diffusion assay. The class given is functional. Conditions: read-out: DIZ. The procedure, abridged:
as §1

Data set [10] concerns Saccharomyces cerevisiae. Nature of the data set: Growth inhibition of WSC4-deficient Saccharomyces cerevisiae YHL028W mutant at 20 ug/disc 24 to 48 hrs by agar diffusion assay. The class given is functional. Conditions: read-out: DIZ. The procedure, abridged:
as §1

In data set [11] the test system is Saccharomyces cerevisiae. Nature of the data set: Growth inhibition of RCK1-deficient Saccharomyces cerevisiae YGL158W mutant at 20 ug/disc after 24 to 48 hrs by agar diffusion assay. The conditions noted are these: read-out: DIZ. The data set is classed as functional. The procedure, abridged:
as §1

Data set [12] deals with Saccharomyces cerevisiae. Nature of the data set: Growth inhibition of wild type Saccharomyces cerevisiae BY4741 at 20 ug/disc after 24 to 48 hrs by agar diffusion assay. The class given is functional. Conditions: read-out: DIZ. The procedure, abridged:
as §1

Data set [13] deals with Saccharomyces cerevisiae. In words: Growth inhibition of GTT2-deficient Saccharomyces cerevisiae YLL060C mutant at 20 ug/disc after 24 to 48 hrs by agar diffusion assay. The conditions noted are these: read-out: DIZ. The class given is functional. The essentials:
as §1

Data set [14] deals with Saccharomyces cerevisiae. Nature of the data set: Growth inhibition of GSH2-deficient Saccharomyces cerevisiae YOL049W mutant at 20 ug/disc after 24 to 48 hrs by agar diffusion assay. The data set is classed as functional. Conditions: read-out: DIZ. The essentials: as §1
The test system of data set [15] is HUVEC. Nature of the data set: Cytotoxicity against human HUVEC cells after 24 hrs by MTT assay. The data set is classed as cell-based. The essentials:
as §3

The nature of data set [16]: Cytotoxicity against human PHF cells after 24 hrs by MTT assay. The data set is classed as cell-based. The essentials: as §3
Data set [17] concerns Saccharomyces cerevisiae. In words: Growth inhibition of SOD2-deficient Saccharomyces cerevisiae YHR008C mutant at 20 ug/disc 24 to 48 hrs by agar diffusion assay. The conditions noted are these: read-out: DIZ. The data set is classed as functional. The essentials:
as §1

In data set [18] the test system is HUVEC. In words: Induction of oxidative stress in human HUVEC cells assessed as increase in hydrogen peroxide free radical production after 1 hr by DCF-based fluorescence spectrophotometric analysis. The class given is cell-based. The essentials: as §2
The subject of the next data set is A498. In words: Cytotoxicity against human A498 cells after 24 hrs by MTT assay. The class given is functional, cell-based. Conditions: A498, 24 h. The procedure, abridged:
as §3

Data set [19] relates to MCF7. Nature of the data set: Induction of oxidative stress in human MCF7 cells assessed as decrease in GSH level at 5 uM after 1 hr by DTNB assay relative to control. The class given is functional. Also noted: scale not given: the % may be the effect or the level left. The procedure, abridged: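 MCF-7 cells (10^6) were treated for 1 h at 37 °C, trypsinized, and washed twice with cold PBS. GSH was extracted with chilled 5% metaphosphoric acid at 4 °C for 2 h, then the lysate was centrifuged. Supernatant was mixed with 0.2 M sodium phosphate pH 8.0 and 0.04 mM DTNB for 10 min at room temperature. Absorbance was read at 412 nm against a reagent blank, and GSH was quantified from a standard curve.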

By IC50 is commonly meant the concentration that gives 50% inhibition.

SMILES strings stand for the structures. The source made the active and inactive calls. No cut-off for these calls is given here.

In the case of `CC1=C(SCCC(=O)OC(CC[Se]c2ccccc2)C(=O)NCCCCCC(=O)OCc2ccccc2)C(=O)c2ccccc2C1=O` (stereo not drawn), the zone of inhibition at 20 µg/disc in the data set on Saccharomyces cerevisiae [1] was determined as 13 mm; with Saccharomyces cerevisiae [3] it was 0 mm; with Saccharomyces cerevisiae [5], 0 mm; in the data set on Saccharomyces cerevisiae [7], 0 mm; with Saccharomyces cerevisiae [9], 11 mm; with Saccharomyces cerevisiae [10], 11 mm. Besides, the zone of inhibition at 20 µg/disc came to 0 mm in the data set on Saccharomyces cerevisiae [11]; 0 mm in the data set on Saccharomyces cerevisiae [12]; 17 mm in the data set on Saccharomyces cerevisiae [13]; 0 mm with Saccharomyces cerevisiae [14]; 12 mm with Saccharomyces cerevisiae [17]. In addition, the Activity entry with HUVEC [2] and with HUVEC [18] was “Non-toxic” throughout. Moreover, the IC50 with MCF7 [4] was 19 µM; with A-431 [6], over 100 µM; with HUVEC [15], 17 µM; in data set [16], 21 µM; in the data set on A498, over 100 µM. Moreover, the outcome in the data set with A-431 [8] was Active.
`CC1=C(SCCC(=O)OC(C[Se]c2ccccc2)C(=O)NCCCCCC(=O)OCc2ccccc2)C(=O)c2ccccc2C1=O` (stereo not drawn): the zone of inhibition at 20 µg/disc in the data set with Saccharomyces cerevisiae [1] stood at 18 mm; with Saccharomyces cerevisiae [3], 0 mm; in the data set with Saccharomyces cerevisiae [5] it was 0 mm; in the data set on Saccharomyces cerevisiae [7], 0 mm; in the data set on Saccharomyces cerevisiae [9] it was 12 mm; in the data set with Saccharomyces cerevisiae [10], 12 mm. For the same compound, the zone of inhibition at 20 µg/disc was determined as 0 mm in the data set with Saccharomyces cerevisiae [11]; 0 mm in the data set on Saccharomyces cerevisiae [12]; 0 mm with Saccharomyces cerevisiae [13]; 0 mm with Saccharomyces cerevisiae [14]; 13 mm in the data set on Saccharomyces cerevisiae [17]. Moreover, the IC50 is 10 µM in the data set with MCF7 [4]; over 100 µM with A-431 [6]; 23 µM with HUVEC [15]; 50 µM in data set [16]; over 100 µM with A498.
With `CC1=C([Se]CC(OC(=O)CNC(=O)OC(C)(C)C)C(=O)NCCCCCC(=O)OCc2ccccc2)C(=O)c2ccccc2C1=O` (stereo not drawn), the zone of inhibition at 20 µg/disc in the data set on Saccharomyces cerevisiae [1] worked out at 20 mm; with Saccharomyces cerevisiae [3], 0 mm; with Saccharomyces cerevisiae [5], 0 mm; with Saccharomyces cerevisiae [7] it was 0 mm; with Saccharomyces cerevisiae [9] it was 11 mm; in the data set on Saccharomyces cerevisiae [10] it was 14 mm. Also, the zone of inhibition at 20 µg/disc with Saccharomyces cerevisiae [11] came out at 0 mm; in the data set with Saccharomyces cerevisiae [12], 0 mm; with Saccharomyces cerevisiae [13], 18 mm; in the data set on Saccharomyces cerevisiae [14] it was 0 mm; in the data set with Saccharomyces cerevisiae [17], 25 mm. Moreover, the Activity with MCF7 [19] was 76%. Moreover, the IC50 in the data set with MCF7 [4] came to 4 µM; in the data set on A-431 [6] it was 5 µM; with HUVEC [15], 36 µM; in data set [16], 6 µM; in the data set on A498 it was 7 µM.
Regarding `CC(C)(C)NC(=O)C(C[Se]c1ccccc1)OC(=O)c1ccc(-c2c3nc(c(-c4ccccc4)c4ccc([nH]4)c(-c4ccccc4)c4nc(c(-c5ccccc5)c5ccc2[nH]5)C=C4)C=C3)cc1` (stereo not drawn), the IC50 (with MCF7 [4]; in the data set on A-431 [6]; in the data set on HUVEC [15]; in data set [16]; in the data set on A498) was over 100 µM throughout.
On to `CC1=C(SCCC(=O)OC(C[Se]c2ccccc2)C(=O)NC(C)(C)C)C(=O)c2ccccc2C1=O` (stereo not drawn), for which the zone of inhibition at 20 µg/disc in the data set with Saccharomyces cerevisiae [1] was found to be 15 mm; in the data set on Saccharomyces cerevisiae [3] it was 9 mm; in the data set with Saccharomyces cerevisiae [5], 0 mm; with Saccharomyces cerevisiae [7], 0 mm; with Saccharomyces cerevisiae [9] it was 12 mm; with Saccharomyces cerevisiae [10] it was 11 mm. Besides, the zone of inhibition at 20 µg/disc with Saccharomyces cerevisiae [11] is 9 mm; with Saccharomyces cerevisiae [12] it was 0 mm; in the data set with Saccharomyces cerevisiae [13], 12 mm; with Saccharomyces cerevisiae [14] it was 9 mm; in the data set with Saccharomyces cerevisiae [17] it was 12 mm. For the same compound, the IC50 with MCF7 [4] is 14 µM; in the data set on A-431 [6] it was 7 µM; with HUVEC [15], 34 µM; in data set [16] it was 26 µM; with A498 it was over 100 µM.
